Measured values taken from ChEMBL document CHEMBL2203173 (J Med Chem, 2012).

Tests used:
SK-N-MC [1] = assay: Antiproliferative activity at human SK-N-MC cells after 72 hrs by MTT assay; type: functional, cell-based
DMS-53 = assay: Antiproliferative activity at human DMS53 cells after 72 hrs by MTT assay; type: functional, cell-based
SK-N-MC [2] = assay: Inhibition to 59Fe uptake from 59Fe-transferrin in human SK-N-MC cells at 25 uM after 3 hrs; type: functional; design: scale not given: the % may be the effect or the level left
Procedure, shortened: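 SK-N-MC cells labeled with 59Fe-transferrin (0.75 μM) for 3 h/37 °C with or without chelators (25 μM). Cells washed four times on ice with ice-cold PBS. Internalized 59Fe separated with Pronase (1 mg/mL) and expressed as % of control. Mean ± SD of three experiments.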

MRC5 = assay: Antiproliferative activity at human MRC5 cells after 72 hrs by MTT assay; type: functional, cell-based; settings: MRC5, 72 h
A549 [3] = assay: Antiproliferative activity at human A549 cells after 72 hrs by MTT assay; type: functional, cell-based
SK-N-MC [4] = assay: Induction of 59Fe mobilization in human SK-N-MC cells at 25 uM after 3 hrs by gamma-scintillation counter; type: functional
Procedure, shortened: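 SK-N-MC cells prelabeled with 59Fe-transferrin (0.75 μM) for 3 h/37 °C, then washed four times on ice with ice-cold PBS. Cells reincubated with or without chelators (25 μM) for 3 h/37 °C. Released 59Fe given as % of cellular 59Fe. Mean ± SD of three experiments.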

SK-N-MC [5] = assay: Ratio of Dp4mT IC50 to compound IC50 for human SK-N-MC cells; type: functional
A549 [6] = assay: Ratio of compound IC50 to Dp44mT IC50 for human A549 cells; type: functional
A549 [7] = assay: Ratio of compound IC50 to DFO IC50 for human A549 cells; type: functional
Procedure, shortened: (§1)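 A549 human non-small cell lung carcinoma cells were exposed to agents for 72 h. IC50 is the concentration that inhibits cell growth to 50% of the untreated control. Values are mean ± SD of three experiments. The ratio is the compound IC50 divided by the IC50 of the reference chelator (DFO or NIH) from the same assay.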

A549 [8] = assay: Ratio of compound IC50 to NIH IC50 for human A549 cells; type: functional; procedure, shortened: as §1

## CCN(CC)C(=S)N/N=C(\c1ccccc1)c1ccccn1
SK-N-MC [1]
  IC50: 11 nM

## CNC(=S)N/N=C(\c1ccccc1)c1ccccn1
SK-N-MC [1]
  IC50: 18 nM

## CC(=O)N(O)CCCCCNC(=O)CCC(=O)N(O)CCCCCNC(=O)CCC(=O)N(O)CCCCCN [DEFEROXAMINE]
DMS-53; Homo sapiens, DMS-53, 72 h
  IC50: 10000 nM
SK-N-MC [2]
  Activity: 84%
MRC5
  IC50: > 10000 nM
A549 [3]; Homo sapiens, A549, 72 h
  IC50: 7500 nM
SK-N-MC [4]
  Activity: 15.2%

## CN(C(=S)NN=C(c1ccccn1)c1ccccn1)C1CCCCC1
SK-N-MC [5]
  Ratio IC50: 23
DMS-53; dms-53
  IC50: 8 nM
A549 [6]
  Ratio IC50: 5
SK-N-MC [1]
  IC50: 13 nM

## O=C(N/N=C/c1c(O)ccc2ccccc12)c1ccncc1
DMS-53; Homo sapiens, DMS-53, 72 h
  IC50: 1100 nM
SK-N-MC [2]
  Activity: 5.3%
MRC5
  IC50: > 10000 nM
A549 [3]; Homo sapiens, A549, 72 h
  IC50: 2200 nM
SK-N-MC [4]
  Activity: 44.9%
SK-N-MC [1]
  IC50: 1100 nM

## CCN(C)C(=S)NN=C(c1ccccn1)c1ccccn1
A549 [7]
  Ratio IC50: 137
DMS-53; dms-53
  IC50: 8 nM
A549 [3]; a549
  IC50: 10 nM
A549 [8]
  Ratio IC50: 137
SK-N-MC [1]
  IC50: 4 nM

## COc1cc([C@@H]2c3cc4c(cc3[C@@H](O[C@@H]3O[C@@H]5CO[C@@H](C)O[C@H]5[C@H](O)[C@H]3O)[C@H]3COC(=O)[C@H]23)OCO4)cc(OC)c1O [ETOPOSIDE]
DMS-53; Homo sapiens, DMS-53, 72 h
  IC50: 1500 nM
A549 [3]; Homo sapiens, A549, 72 h
  IC50: 800 nM

## CCN(C)C(=S)N/N=C(\c1ccccc1)c1ccccn1
SK-N-MC [1]
  IC50: 6 nM
